≈ marks a conversion by molar mass, not a printed value. Calls of active or inactive are those of the source. No cut-off for these calls is given here.
How the values were obtained:
C6 = assay: Cytotoxicity against rat C6 cells after 72 hrs by acid phosphatase assay; type: functional, cell-based; details: C6, 72 h
Procedure, shortened: (§1)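 Cells grown in DMEM with 10% FCS, penicillin and streptomycin at 37 °C, 5% CO2. Seeded at 2000 cells/well in 96-well plates and exposed to compound or left untreated for 72 h.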

LoVo = assay: Cytotoxicity against human LoVo cells after 72 hrs by acid phosphatase assay; type: functional, cell-based; procedure, shortened: as §1
HCT-116 = assay: Cytotoxicity against human HCT116 cells after 72 hrs by acid phosphatase assay; type: functional, cell-based; details: HCT-116, 72 h; procedure, shortened: as §1
HeLa = assay: Cytotoxicity against human HeLa cells after 72 hrs by acid phosphatase assay; type: functional, cell-based; procedure, shortened: as §1
Huh-7 = assay: Cytotoxicity against human HuH7 cells after 72 hrs by acid phosphatase assay; type: functional, cell-based; details: Huh-7, 72 h; procedure, shortened: as §1
[1] = Antioxidant activity assessed as inhibition of peroxide formation using iron/ascorbate system; type: functional
Procedure, shortened: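 Linoleic acid (100 mg) emulsified with Tween 20 in 50 mM Tris pH 7.4. Emulsion mixed with iron/ascorbate (30 µM FeCl3, 200 µM ascorbic acid, made daily) and methanolic compound, giving ca. 0, 1, 4, 10 ppm final. Tubes held on ice, then 37 °C for 5 and 30 min. Conjugated diene hydroperoxide read at 234 nm after MeOH dilution. BHT 2000 ppm control. Triplicates.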

CCCCCC/C=C\CCCCCCCCCc1cc(O)ccc1O
IC50 (C6): 1.1 µg/mL (≈ 3.17 µM) | IC50 (LoVo): 2.9 µg/mL (≈ 8.37 µM) | IC50 (HCT-116): 3.4 µg/mL (≈ 9.81 µM) | IC50 (HeLa): 4.7 µg/mL (≈ 13.6 µM) | IC50 (Huh-7): 6.4 µg/mL (≈ 18.5 µM) | Activity [1]: Active

CCC/C=C/C/C=C\CCCCCCCCCc1cc(O)ccc1O
IC50 (C6): 1 µg/mL (≈ 2.9 µM) | IC50 (LoVo): 5.6 µg/mL (≈ 16.3 µM) | IC50 (HCT-116): 3.5 µg/mL (≈ 10.2 µM) | IC50 (HeLa): 4.6 µg/mL (≈ 13.4 µM) | IC50 (Huh-7): 6 µg/mL (≈ 17.4 µM) | Activity [1]: Active

C/C=C/C=C/C/C=C\CCCCCCCCCc1cc(O)ccc1O
IC50 (C6): 0.9 µg/mL (≈ 2.63 µM) | IC50 (LoVo): 4.5 µg/mL (≈ 13.1 µM) | IC50 (HCT-116): 2 µg/mL (≈ 5.84 µM) | IC50 (HeLa): 2.8 µg/mL (≈ 8.17 µM) | IC50 (Huh-7): 3.9 µg/mL (≈ 11.4 µM) | Activity [1]: Active
